The subject of data set [1] is Nucleic Acid. Briefly: Michaelis constant at a concentration of 5 uM on calf DNA polymerase alpha as a function of nucleotide substrate concentration. The following applies: Bos taurus. In kind it is nucleic-acid assay. The method in brief: (§1)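 Kinetic runs used calf thymus pol α or rat pol β (0.05 units each) preincubated with compound at 0 °C for 10 min in Tris–HCl pH 7.5/DTT/glycerol/EDTA buffer. Either poly(dA)/oligo(dT)12–18 (2/1) template-primer or dTTP substrate was varied. Km and Vmax came from double reciprocal plots, Ki from Dixon plots.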

The subject of data set [2] is Nucleic Acid. In words: Compound was evaluated for relative maximum velocity (Vmax) at a concentration of 10 uM on calf DNA polymerase alpha as a function of nucleotide substrate concentration. The settings on record: Bos taurus. In kind it is nucleic-acid assay. The procedure, abridged:
as §1

The test system of data set [3] is Nucleic Acid. In words: Compound was evaluated for relative maximum velocity (Vmax) at a concentration of 10 uM on calf DNA polymerase alpha as a function of template primer dose. In kind it is nucleic-acid assay. The following applies: Bos taurus. The procedure, abridged: as §1
The subject of data set [4] is Nucleic Acid. Briefly: Compound was evaluated for relative maximum velocity (Vmax) at a concentration of 5 uM on calf DNA polymerase alpha as a function of nucleotide substrate concentration. In kind it is nucleic-acid assay. The settings on record: Bos taurus. The method in brief: as §1
Data set [5] relates to Nucleic Acid. Briefly: Compound was evaluated for relative maximum velocity (Vmax) at a concentration of 5 uM on calf DNA polymerase alpha as a function of template primer dose. In kind it is nucleic-acid assay. The following applies: Bos taurus. The method in brief:
as §1

Data set [6] concerns Nucleic Acid. In words: Compound was evaluated for relative maximum velocity (Vmax) at a concentration of 0 uM on calf DNA polymerase alpha as a function of DNA template primer dose. In kind it is nucleic-acid assay. The settings on record: Bos taurus. The procedure, abridged:
as §1

For data set [7], the system named is Nucleic Acid. Briefly: Compound was evaluated for Michaelis constant at a concentration of 0 uM on calf DNA polymerase alpha as a function of DNA template primer dose. In kind it is nucleic-acid assay. The settings on record: Bos taurus. The method in brief:
as §1

In data set [8] the test system is Nucleic Acid. In words: Compound was evaluated for relative maximum velocity (Vmax) at a concentration of 0 uM on calf DNA polymerase alpha as a function of nucleotide substrate concentration. In kind it is nucleic-acid assay. The following applies: Bos taurus. The method in brief: as §1
The subject of data set [9] is Nucleic Acid. The following applies: Bos taurus; 25 uM.
The subject of data set [10] is Nucleic Acid. The following applies: Bos taurus; 50 uM.
Data set [11] relates to Nucleic Acid. The settings on record: Bos taurus; 25 uM. The source holds these as a separate data set.
The subject of data set [12] is Nucleic Acid. The following applies: Bos taurus; 50 uM. The source holds these as a separate data set.
In data set [13] the test system is Nucleic Acid. The following applies: Bos taurus; 25 uM. The source holds these as a separate data set.
The test system of data set [14] is Nucleic Acid. The following applies: Bos taurus; 25 uM. The source holds these as a separate data set.
Data set [15] has as its system C[C@H](CCC(=O)O)[C@H]1CC[C@H]2[C@@H]3CCC4C[C@@H](OC(=O)CCNC(=O)CCCCCNC(=O)CCCCCNC(=O)CCCCC5SCC6NC(=O)NC65)CC[C@]4(C)[C@H]3CC[C@]12C. Briefly: Michaelis constant at a concentration of 10 uM on rat DNA polymerase beta as a function of nucleotide substrate concentration. The method in brief:
as §1

Data set [16] shares this test system. Briefly: Michaelis constant at a concentration of 0 uM on rat DNA polymerase beta as a function of template primer dose. The method in brief: as §1
Data set [17] deals with C[C@H](CCC(=O)O)[C@H]1CC[C@H]2[C@@H]3CCC4C[C@@H](O)CC[C@]4(C)[C@H]3CC[C@]12C. The following applies: 5 uM.
Data set [18] relates to C[C@H](CCC(=O)O)[C@H]1CC[C@H]2[C@@H]3CCC4C[C@@H](OC(=O)CCNC(=O)CCCCCNC(=O)CCCCCNC(=O)CCCCC5SCC6NC(=O)NC65)CC[C@]4(C)[C@H]3CC[C@]12C. In words: Compound was evaluated for relative maximum velocity (Vmax)at a concentration of 10 uM on rat DNA polymerase beta as a function of nucleotide substrate concentration. The method in brief:
(§2)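 Rat DNA pol β (0.05 units) was used. Compound was dissolved in DMSO, sonicated 30 s, and preincubated with enzyme for 10 min at 0 °C in 50 mM Tris–HCl (pH 7.5), 1 mM dithiothreitol, 50% glycerol and 0.1 mM EDTA. It was then added to the standard reaction. Template-primer poly(dA)/oligo(dT)12–18 (2/1) or dTTP substrate was varied. Km and Vmax came from double reciprocal plots.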

For data set [19] the test system is unchanged. In words: Michaelis constant at a concentration of 20 uMon rat DNA polymerase beta as a function of nucleotide substrate concentration. The following applies: 20 uM. The procedure, abridged:
as §1

The subject of data set [20] is C[C@H](CCC(=O)O)[C@H]1CC[C@H]2[C@@H]3CCC4C[C@@H](O)CC[C@]4(C)[C@H]3CC[C@]12C. The following applies: 5 uM. The source holds these as a separate data set.
Data set [21] concerns C[C@H](CCC(=O)O)[C@H]1CC[C@H]2[C@@H]3CCC4C[C@@H](OC(=O)CCNC(=O)CCCCCNC(=O)CCCCCNC(=O)CCCCC5SCC6NC(=O)NC65)CC[C@]4(C)[C@H]3CC[C@]12C. In words: Michaelis constant at a concentration of 0 uM on rat DNA polymerase beta as a function of nucleotide substrate concentration. The procedure, abridged: as §2
The subject of data set [22] is C[C@H](CCC(=O)O)[C@H]1CC[C@H]2[C@@H]3CCC4C[C@@H](O)CC[C@]4(C)[C@H]3CC[C@]12C. The following applies: 10 uM.
Data set [23] has the same test system. The settings on record: 0 uM.
Data set [24] concerns C[C@H](CCC(=O)O)[C@H]1CC[C@H]2[C@@H]3CCC4C[C@@H](OC(=O)CCNC(=O)CCCCCNC(=O)CCCCCNC(=O)CCCCC5SCC6NC(=O)NC65)CC[C@]4(C)[C@H]3CC[C@]12C. In words: Michaelis constant at a concentration of 20 uM on rat DNA polymerase beta as a function of template primer dose. The procedure, abridged:
as §1

Data set [25] shares this test system. Briefly: Michaelis constant at a concentration of 10 uM on rat DNA polymerase beta as a function of template primer dose. The method in brief: as §1
Data set [26] concerns C[C@H](CCC(=O)O)[C@H]1CC[C@H]2[C@@H]3CCC4C[C@@H](O)CC[C@]4(C)[C@H]3CC[C@]12C. The settings on record: 5 uM. The source holds these as a separate data set.
The test system is the same in data set [27]. The following applies: 5 uM. The source holds these as a separate data set.
Data set [28] has the same test system. The following applies: 10 uM. The source holds these as a separate data set.
The subject of data set [29] is C[C@H](CCC(=O)O)[C@H]1CC[C@H]2[C@@H]3CCC4C[C@@H](OC(=O)CCNC(=O)CCCCCNC(=O)CCCCCNC(=O)CCCCC5SCC6NC(=O)NC65)CC[C@]4(C)[C@H]3CC[C@]12C. In words: Compound was evaluated for relative maximum velocity (Vmax) at a concentration of 10 uM on rat DNA polymerase beta as a function of template primer dose. The method in brief:
as §2

What is called Km is the substrate concentration at which the rate is half of its maximum.

As for `C[C@H](CCC(=O)O)[C@H]1CC[C@H]2[C@@H]3CCC4C[C@@H](OC(=O)CCNC(=O)CCCCCNC(=O)CCCCCNC(=O)CCCCC5SCC6NC(=O)NC65)CC[C@]4(C)[C@H]3CC[C@]12C` (stereo partly specified), the Km in the data set with Nucleic Acid [1] stood at 1.65 µM; in the data set on Nucleic Acid [7], 13 µM. The Vmax is 17.8 pM/h in the data set on Nucleic Acid [2]; 21.3 pM/h in the data set with Nucleic Acid [3]; 24.3 pM/h in the data set on Nucleic Acid [4]; 33.5 pM/h with Nucleic Acid [5]; 55.6 pM/h in the data set on Nucleic Acid [6]; 29.2 pM/h with Nucleic Acid [8].
For the compound `C[C@H](CCC(=O)O)[C@H]1CC[C@H]2[C@@H]3CCC4C[C@@H](O)CC[C@]4(C)[C@H]3CC[C@]12C` (stereo partly specified), the Km with Nucleic Acid [9] worked out at 13 µM; with Nucleic Acid [11], 1.65 µM. Further, the Vmax is 17.7 pM/h with Nucleic Acid [10]; 55.6 pM/h in the data set on Nucleic Acid [6]; 14.8 pM/h in the data set on Nucleic Acid [12]; 24.9 pM/h in the data set on Nucleic Acid [13]; 29.2 pM/h in the data set with Nucleic Acid [8]; 31.3 pM/h in the data set with Nucleic Acid [14].
For “DNA polymerase beta (Rattus norvegicus) (from UniProt P06766)”, the Km in data set [15] was found to be 6.67 µM; in [16], 6.47 µM; in [19] it was 9.49 µM; in [20] it was 6.28 µM; in [21], 3.05 µM; in [22], 18.3 µM. Also, the Km in [23] was found to be 3.05 µM; in data set [24] it was 21.7 µM; in data set [25] it was 9.98 µM; in data set [26], 9.41 µM; in data set [28] it was 7.86 µM. Besides, the Vmax in data set [17] came out at 62.5 pMl hr-1; in data set [18], 62.5 pMl hr-1; in [27], 111 pMl hr-1; in [29] it was 111 pMl hr-1.

These data come from ChEMBL document CHEMBL1135021, “Biotinylated lithocholic acids for affinity chromatography of mammalian DNA polymerases alpha and beta” (Bioorg Med Chem Lett, 2002).
